Active and inactive are the calls of the source. The calls are words filed in the database; no cut-off is given here.
How the values were obtained:
[1] = test system: Canis familiaris; test: Reduction of blood pressure in mongrel dog at 1 to 2 mg/kg, iv by electrocardiograph analysis; format: functional, organism-based; details: Canis lupus familiaris
Summary of the method: (§1)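 Dog blood pressure recorded after iv injection via a right femoral vein cannula (1–2 mg/kg), each dose washed in with 0.5 ml saline. Where stated, β blockade with propranolol 2 mg/kg, checked for adequacy with […].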

[2] = test system: Canis familiaris; test: Reduction of systolic blood pressure in mongrel dog at 1 to 2 mg/kg, iv up to 30 seconds by electrocardiograph analysis in presence of alpha-blocker phenoxybenzamine; format: functional, Canis lupus familiaris, Artery; details: dose mg/kg 1-2
Summary of the method: (§2)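 Dogs pretreated with phenoxybenzamine 3 mg/kg as α-blocker, blockade checked with […]. Test agents given iv (1–2 mg/kg) via a femoral vein cannula, washed in with 0.5 ml saline; tracheotomized animals. Systolic, diastolic and pulse pressure followed over an initial 30-sec phase and a second phase of about 30 min.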

[3] = test system: Canis familiaris; test: Reduction of systolic blood pressure in mongrel dog at 1 to 2 mg/kg, iv up to 30 mins by electrocardiograph analysis in presence of alpha-blocker phenoxybenzamine; format: functional, Canis lupus familiaris, Artery; details: dose mg/kg 1-2; summary of the method: as §2
[4] = Potentiation of D(-)-norepinephrine-induced contraction in Sprague-Dawley rat vas deferens assessed as contraction level at 1 x 10^-4 M relative to norepinephrine; format: functional
Summary of the method: (§3)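 Isolated vasa deferentia from male Sprague–Dawley rats (300–350 g) in a 10-ml bath of Tyrode's solution, 37°, gassed with 95% O2/5% CO2. Cumulative NE dose-response curves over 3×10^-7 to 3×10^-5 M, with test agent at 1×10^-4 or 1×10^-3 M. Isotonic contractions recorded kymographically, 5 min between contractions after washout. Response expressed as percent of NE cumulative maximum (=100%), calculated per preparation. PD2 given as mean ± SE of ten curves; t test.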

[5] = species on record: Rattus norvegicus; test: (§4) Potentiation of D(-)-norepinephrine-induced contraction in reserpine-treated Sprague-Dawley rat vas deferens assessed as contraction level at 1 x 10^-4 M relative to norepinephrine; format: functional
Summary of the method: (§5)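 Rats were reserpinized with 5 mg/kg ip 24 hr before the experiment. Vasa deferentia were then set up in Tyrode's solution at 37°, gassed with 95% O2/5% CO2. Cumulative NE curves over 3×10^-7 to 3×10^-5 M, with test agent present. Isotonic contractions recorded kymographically. Response as percent of NE cumulative maximum; mean ± SE; t test.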

[6] = test system: Canis familiaris; test: Reduction of blood pressure in mongrel dog at 1 to 2 mg/kg, iv by electrocardiograph analysis in presence of propranolol; format: functional, organism-based; details: Canis lupus familiaris; summary of the method: as §1
[7] = test system: Canis familiaris; test: Reduction of pulse pressure in mongrel dog at 1 to 2 mg/kg, iv up to 30 mins by electrocardiograph analysis in presence of alpha-blocker phenoxybenzamine; format: functional, Canis lupus familiaris; details: dose mg/kg 1-2; summary of the method: as §2
[8] = species on record: Rattus norvegicus; test: Potentiation of D(-)-norepinephrine-induced contraction in reserpine-treated Sprague-Dawley rat vas deferens at 1 x 10^-2 M relative to control; format: functional, tissue-based; summary of the method: as §5
[9] = test system: Canis familiaris; test: Reduction of blood pressure in iv dosed mongrel dog by electrocardiograph analysis in presence of hexamethonium and atropine; format: functional, organism-based; details: Canis lupus familiaris
[10] = species on record: Oryctolagus cuniculus; test: Inhibition of spontaneous contractions in isolated rabbit atria at 1 x 10^-4 M; format: functional; details: Cardiac atrium
[11] = Potentiation of D(-)-norepinephrine-induced contraction in Sprague-Dawley rat vas deferens assessed as contraction level at 1 x 10^-2 M relative to norepinephrine; format: functional
[12] = test system: Vas deferens; test: Inhibition of norepinephrine uptake in Sprague-Dawley rat vas deferens at 1 x 10^-4 M after 60 mins by fluorometric analysis; format: functional
Summary of the method: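 Rat vas deferens pieces (50–60 mg, two per rat) incubated free-floating for 60 min at 37° in oxygenated Tyrode's with NE 1.5×10^-7 M, with or without test agent at 1×10^-4 M. Tissue then washed three times for 5 sec, and total catecholamines estimated fluorometrically by autoanalyzer. Mean ± SE of five experiments; t test vs control.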

[13] = species on record: Rattus norvegicus; test: (§6) Potentiation of D(-)-norepinephrine-induced contraction in reserpine-treated Sprague-Dawley rat vas deferens assessed as contraction level at 1 x 10^-3 M relative to norepinephrine; format: functional; summary of the method: as §5
[14] = Induction of norepinephrine release in Sprague-Dawley rat vas deferens at 1 x 10^-4 M after 30 mins by fluorometric analysis; format: functional
Summary of the method: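 Rat vas deferens pieces incubated 30 min in oxygenated Tyrode's with agent at 1×10^-4 M. Total catecholamines then measured fluorometrically by autoanalyzer. Mean ± SE of five experiments; t test vs control.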

[15] = test system: Canis familiaris; test: Reduction of diastolic blood pressure in mongrel dog at 1 to 2 mg/kg, iv up to 30 seconds by electrocardiograph analysis in presence of alpha-blocker phenoxybenzamine; format: functional, Canis lupus familiaris, Artery; details: dose mg/kg 1-2; summary of the method: as §2
[16] = test system: Canis familiaris; test: Reduction of diastolic blood pressure in mongrel dog at 1 to 2 mg/kg, iv up to 30 mins by electrocardiograph analysis in presence of alpha-blocker phenoxybenzamine; format: functional, Canis lupus familiaris, Artery; details: dose mg/kg 1-2; summary of the method: as §2
[17] = test system: Canis familiaris; test: Reduction of pulse pressure in mongrel dog at 1 to 2 mg/kg, iv up to 30 seconds by electrocardiograph analysis in presence of alpha-blocker phenoxybenzamine; format: functional, organism-based; details: Canis lupus familiaris; summary of the method: as §2
[18] = test system: Vas deferens; test: Inhibition of D(-)-norepinephrine-induced contraction in Sprague-Dawley rat vas deferens assessed as contraction level at 1 x 10^-3 M relative to norepinephrine; format: functional; parameters: scale not given: the % may be the effect or the level left; summary of the method: as §3
[19] = species on record: Oryctolagus cuniculus; test: Increase in spontaneous contractions in isolated rabbit atria at 1 x 10^-4 M; format: functional; details: Cardiac atrium
[20] = species on record: Oryctolagus cuniculus; test: Inhibition of spontaneous contractions in isolated rabbit atria at 1 x 10^-3 M; format: functional; details: Cardiac atrium
[21] = test system: Canis familiaris; test: Increase in diastolic blood pressure in mongrel dog at 2 mg/kg, iv by electrocardiograph analysis; format: functional, Canis lupus familiaris, Artery
[22] = test system: Canis familiaris; test: Increase in systolic blood pressure in mongrel dog at 2 mg/kg, iv by electrocardiograph analysis; format: functional, Canis lupus familiaris, Artery
[23] = test system: Canis familiaris; test: Reduction of pulse pressure in mongrel dog at 2 mg/kg, iv by electrocardiograph analysis in presence of alpha-blocker phenoxybenzamine; format: functional, organism-based; parameters: dose 2 mg/kg; details: Canis lupus familiaris
[24] = test system: Canis familiaris; test: Induction of beta-adrenergic response in mongrel dog at 2 mg/kg, iv by electrocardiograph analysis; format: functional, organism-based; parameters: dose 2 mg/kg; details: Canis lupus familiaris
[25] = test system: Canis familiaris; test: Increase in pulse pressure in mongrel dog at 2 mg/kg, iv by electrocardiograph analysis; format: functional, Canis lupus familiaris
[26] = test system: Canis familiaris; test: Induction of beta-adrenergic response in mongrel dog at 2 mg/kg, iv by electrocardiograph analysis in presence of propranolol; format: functional, organism-based; parameters: dose 2 mg/kg; details: Canis lupus familiaris
[27] = test system: Canis familiaris; test: Reduction of systolic blood pressure in mongrel dog at 2 mg/kg, iv by electrocardiograph analysis in presence of alpha-blocker phenoxybenzamine; format: functional, organism-based; parameters: dose 2 mg/kg; details: Canis lupus familiaris, Artery
[28] = test system: Canis familiaris; test: Reduction of diastolic blood pressure in mongrel dog at 2 mg/kg, iv by electrocardiograph analysis in presence of alpha-blocker phenoxybenzamine; format: functional, organism-based; parameters: dose 2 mg/kg; details: Canis lupus familiaris, Artery
[29] = as §4; format: functional; summary of the method: as §5
[30] = as §6; format: functional; summary of the method: as §5

Compound	Activity [1]	Activity [4]	Activity [5]	Activity [8]	Activity [12]	Activity [13]	Activity [14]	Activity [18]	Activity [19]	inhibition [20]	other results
CC(C)N[C@@H](C)[C@H](O)c1ccccc1	Active	158%	Active	Active	9.2 µg/g	Active	7 µg/g	–	–	–	Activity [2]: 50 mmHg; Activity [3]: 15 mmHg; Activity [6]: Active; Activity [7]: 15 mmHg; Activity [9]: Active; inhibition [10]: Active; Activity [11]: 90%; Activity [15]: 50 mmHg; Activity [16]: 30 mmHg; Activity [17]: Active
CC(C)N[C@@H]1C[C@@H]2CCCC[C@H]2C[C@@]1(O)c1ccccc1	Active	94%	Active	Active	9.5 µg/g	Active	8.1 µg/g	16%	Active	Active	–
CC(C)N[C@H](C)[C@H](O)c1ccccc1	Active	145%	Active	Active	9.3 µg/g	Active	7.4 µg/g	–	–	Active	Activity [11]: 70%
CN[C@@H](C)[C@H](O)c1ccccc1 [EPHEDRINE]	–	–	–	–	–	–	–	–	–	–	Activity [21]: 40 mmHg; Activity [22]: 40 mmHg; Activity [23]: inactive; Activity [24]: Active; Activity [25]: 40 mmHg; Activity [26]: inactive; Activity [27]: inactive; Activity [28]: inactive
CC(C)N[C@H]1C[C@@H]2CCCC[C@H]2C[C@@]1(O)c1ccccc1	Active	96%	Active	Active	9.6 µg/g	Active	7.8 µg/g	10%	Active	Active	Activity [2]: 50 mmHg; Activity [3]: 15 mmHg; Activity [6]: Active; Activity [7]: 15 mmHg; Activity [15]: 50 mmHg; Activity [16]: 30 mmHg; Activity [17]: Active
CC(C)N[C@H]1C[C@@H]2CCCC[C@H]2C[C@]1(O)c1ccccc1	Active	132%	–	Active	9.1 µg/g	–	7.9 µg/g	88%	Active	Active	Activity [29]: 130%; Activity [30]: 84%
CC(C)N[C@@H]1C[C@@H]2CCCC[C@H]2C[C@]1(O)c1ccccc1	Active	128%	Active	Active	9.3 µg/g	Active	7.7 µg/g	85%	–	–	inhibition [10]: Active
